Experimental findings from ChEMBL document CHEMBL1123516, “Substituted 1,3,4-thiadiazoles with anticonvulsant activity. 1. Hydrazines” (J Med Chem, 1986) are described below.

The ED50 is the midpoint of the dose-response relation. Lower therefore signals greater potency. In general, TD50 refers to the 50% point of the dose-response relation for the toxic effect studied. Low readings indicate harm at a small dose, high ones harm only at a large dose.

Data set [1] deals with Mus musculus. Kind of data set: Anticonvulsant activity tested by maximal electroshock test (MES) in mouse after 1 hr of administration. The data set is classed as functional. The method in brief:
(§1)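 Male BKW mice (LACA origin), 18-22 g, dosed ip or po with compound dissolved or suspended in 2% Tween 80 in distilled water. Readout was block of hind limb tonic seizure. ED50 was derived by probit analysis using the computerized Bliss method.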
On the technique in general: In the maximal electroshock model the usual endpoint is tonic extension of the hind limbs.

The test system of data set [2] is Rattus norvegicus. Kind of data set: Maximum percent fall in mean arterial blood pressure was evaluated by injecting 100 mg/kg perorally in DOCA hypertensive rats. It is filed as functional. The following applies: route oral.
Data set [3] can be described thus: Neurotoxicity by a rotarod test in mouse after 1 hr of administration. The data set is classed as toxicity, organism-based. The following applies: in vivo. In a few lines: (§2)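 Male BKW mice, 18-22 g, were pre-trained on a rotorod turning at 16 rpm (3 cm drum). They were dosed ip or po in 2% Tween 80/water and tested at timed intervals. TD50, the dose at which 50% fell off the rod, was derived by probit analysis.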

The test system of data set [4] is Mus musculus. Kind of data set: Anticonvulsant activity tested by maximal metrazole seizure (MMS) test in mouse after 1 hr of administration. The data set is classed as functional. The method in brief:
(§3)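 Male BKW mice, 18-22 g, dosed orally with compound in 2% Tween 80/water. Metrazol 120 mg/kg ip was given 1 h after dosing. ED50 for block of hind limb tonic seizure was derived by Bliss probit analysis.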

The subject of data set [5] is Rattus norvegicus. Kind of data set: Inhibition of hind limb tonus was tested by maximal metrazole seizure test after 4 hr of peroral administration. The data set is classed as functional. The following applies: Hindlimb, po.
The test system of data set [6] is Mus musculus. Kind of data set: Inhibition of hind limb tonus was tested at time of peak effect by maximal electroshock test (MES) in mouse on intraperitoneal administration of compound. It is filed as functional. As to conditions: Hindlimb, ip. The method in brief: as §1
Data set [7] has as its system Mus musculus. Kind of data set: Inhibition of hind limb tonus was tested by maximal metrazole seizure (MMS) test in mouse after 1 hr of peroral administration. It is filed as functional. The following applies: Hindlimb, po. In a few lines:
as §3

The test system of data set [8] is Rattus norvegicus. Kind of data set: Inhibition of hind limb tonus was tested at time of peak effect by maximal electroshock test (MES) in rat on intraperitoneal administration of compound. The data set is classed as functional. The following applies: Hindlimb, ip. The method in brief: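 Rats received compound intraperitoneally and were tested at the time of peak effect. ED50 was the dose blocking hind limb tonic seizure in 50% of animals, derived by probit analysis using the Bliss computerized method (Finney).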

Data set [9] has as its system Rattus norvegicus. Kind of data set: Inhibition of hind limb tonus was tested by maximal electroshock test (MES) in rat after 1 hr of peroral administration. It is filed as functional. As to conditions: Hindlimb, po.
Data set [10] deals with Mus musculus. Kind of data set: Inhibition of hind limb tonus was tested by maximal electroshock test (MES) in mouse after 1 hr of peroral administration of compound. The following applies: Hindlimb, po. It is filed as functional. The method in brief: as §1
The nature of data set [11]: Protective index (rat) was from the ratio of plasma concentration at which side effects occur by plasma concentration at which anticonvulsant activity occur. It is filed as functional. The method in brief:
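Rat plasma drug concentration at rotorod impairment was divided by the plasma concentration at MES anticonvulsant activity. Both were measured by HPLC-UV in plasma from dosed rats.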

Data set [12] is described as follows: Effect of compound on mouse motor performance was tested by rotarod test administered intraperitoneally. The data set is classed as ADME, organism-based. The following applies: in vivo, ip. The method in brief: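 Male BKW mice (18-22 g) were pre-trained on a 16 rpm rotorod with a 3 cm drum. Drug was injected intraperitoneally as a solution or suspension in 2% aqueous Tween 80, and mice were tested at the time of peak effect. TD50 was the dose making 50% of trained animals fall off, calculated by probit analysis.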
(In general: The rotarod test checks motor coordination on a turning rod.)

Data set [13] has as its system Rattus norvegicus. Kind of data set: Inhibition of hind limb tonus was tested by maximal electroshock test (MES) in rat after 4 hr of peroral administration. The following applies: Hindlimb, po. It is filed as functional.
Data set [14] relates to Rattus norvegicus. Kind of data set: Inhibition of hind limb tonus was tested by maximal metrazole seizure test after 1 hr of peroral administration of compound. It is filed as functional. The following applies: Hindlimb, po.
Data set [15] can be described thus: Effect of compound on mouse motor performance was tested by performing a rotarod test after 1 hr of peroral administration. It is filed as ADME, organism-based. The following applies: in vivo, po. In a few lines:
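Male BKW mice (LACA origin, 18-22 g) were pre-trained on a rotorod at 16 rpm with a 3 cm drum. Compound was given orally in 2% Tween 80 in water, and mice were tested 1 h later. TD50 was the dose at which 50% fell off, derived by probit analysis.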

Data set [16] concerns Mus musculus. Kind of data set: Inhibition of hind limb tonus was tested at time of peak effect by maximal metrazole seizure (MMS) test administered intraperitoneally in mouse. As to conditions: Hindlimb, ip. It is filed as organism-based. The method in brief:
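Male BKW mice (18-22 g) received compound intraperitoneally in 2% aqueous Tween 80 and were challenged with metrazol 120 mg/kg ip at the time of peak effect. ED50 for block of hind limb tonic seizure in 50% of mice was obtained by probit analysis.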

The test system of data set [17] is Mus musculus. Kind of data set: Inhibition of hind limb tonus was tested by performing a maximal metrazole seizure (MMS) test in mouse after 1 hr of peroral administration of compound. The following applies: Hindlimb, po.
The test system of data set [18] is Rattus norvegicus. Kind of data set: Inhibition of hind limb tonus was tested by maximal metrazole seizure test after 1 hr of peroral administration in rats. The data set is classed as functional. The following applies: Hindlimb, po. In a few lines:
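Rats were dosed orally, then given metrazol (leptazol) 80 mg/kg iv 1 h later, following the Desmedt method. The endpoint was hind limb tonic seizure, with ED50 by probit analysis.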

Data set [19] relates to Rattus norvegicus. Kind of data set: Inhibition of hind limb tonus was tested at time of peak effect by maximal electroshock test (MES) on intraperitoneal administration of compound in rats. It is filed as functional. As to conditions: Hindlimb, ip.
Data set [20] relates to Rattus norvegicus. Kind of data set: Inhibition of hind limb tonus was tested by maximal electroshock test (MES) in rat 1 hr after peroral dosing. As to conditions: Hindlimb, po. It is filed as functional.
Data set [21] has as its system Rattus norvegicus. Kind of data set: Inhibition of hind limb tonus was tested by maximal metrazole seizure test after 4 hr of peroral administration in rats. The data set is classed as functional. As to conditions: Hindlimb, po. In a few lines:
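Rats received the anticonvulsant orally, then metrazol (leptazol) 80 mg/kg iv, following Desmedt et al. The endpoint was block of the hind limb tonic seizure. ED50 was the dose protecting 50% of animals, by probit analysis (Bliss computerized method), with limits.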

A short description of data set [22]: Neurotoxicity by performing a rotarod in mouse after 1 hr of administration. It is filed as toxicity, organism-based. The following applies: in vivo. In a few lines:
as §2

Data set [23] concerns Mus musculus. Kind of data set: Anticonvulsant activity was assessed by performing maximal electroshock test (MES) 1 hr after dosing, in mouse. The data set is classed as functional. The method in brief:
as §1

The nature of data set [24]: Neurotoxicity by performing a rotarod test in mouse after 1 hr of administration. As to conditions: in vivo. It is filed as toxicity, organism-based. In a few lines:
as §2

A short description of data set [25]: Effect of compound on mouse motor performance was tested by rotarod test after 1 hr of peroral administration. It is filed as ADME, organism-based. As to conditions: in vivo, po. In a few lines:
as §2

The species entered for data set [26] is Rattus norvegicus. Kind of data set: Plasma concentration was determined in rat maximal electroshock test. It is filed as functional, organism-based. In a few lines:
(§4)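 Groups of six rats received compound suspended in 2% Tween 80/water (0.5 mL/100 g) ip or po. Blood was drawn by cardiac puncture into heparin at various times. Plasma was extracted and assayed by HPLC-UV on an ODS column with 1% acetic acid/methanol/0.1% aqueous ammonium acetate (45:55).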

The species entered for data set [27] is Rattus norvegicus. Kind of data set: Plasma concentration in rat rotarod test. It is filed as functional, organism-based. The method in brief:
as §4

Data set [28] can be described thus: Effect of compound on mouse motor performance was studied by performing a rotarod test in mouse dosing intraperitoneally at time of peak effect. The data set is classed as ADME, organism-based. The following applies: in vivo, ip. The method in brief: as §2

The structures appear in SMILES notation.

As for `CCCCCCOc1ccccc1-c1nnc(NN)s1.Cl`, the figures for the ED50 in the data set with Mus musculus [1] and in the data set with Mus musculus [4] were 20 mg/kg and 33 mg/kg, respectively. Moreover, in the data set on Rattus norvegicus [2], the “Decrease in blood pressure” value is 10%. In data set [3], this molecule came in with a TD50 at 1 h of more than 150 mg/kg.

Take `CCC1(c2ccccc2)C(=O)NC(=O)NC1=O` [PHENOBARBITAL]: the ED50 turned out to be 5 mg/kg in the data set on Rattus norvegicus [5]; 18 mg/kg in the data set with Mus musculus [6]; 4 mg/kg in the data set on Mus musculus [7]; 3 mg/kg in the data set on Rattus norvegicus [8]; 9 mg/kg in the data set with Rattus norvegicus [9]; 12 mg/kg in the data set with Mus musculus [10]. In addition, the ED50 is 3 mg/kg in the data set on Rattus norvegicus [13], 4 mg/kg in the data set on Rattus norvegicus [14] and 6 mg/kg with Mus musculus [16]. In data set [11], the PI was determined as 2.42. In addition, in data set [12], the TD50 was 86 mg/kg. The same molecule yielded a TD50 at 1 h in data set [15] of 68 mg/kg.

Turning to `O=C1NC(=O)C(c2ccccc2)(c2ccccc2)N1` [PHENYTOIN], the ED50 is 8 mg/kg in the data set with Mus musculus [6]; 8 mg/kg in the data set with Mus musculus [17]; 8 mg/kg in the data set with Mus musculus [10]; 12 mg/kg with Rattus norvegicus [18]; 14 mg/kg in the data set on Rattus norvegicus [19]; 14 mg/kg with Rattus norvegicus [20]. In addition, the ED50 in the data set with Rattus norvegicus [13] was determined as 26 mg/kg; with Rattus norvegicus [21], 20 mg/kg; with Mus musculus [16], 12 mg/kg. Also, in [11], the PI came to 5.17.

In data set [22], `COCN(N)c1nnc(-c2ccccc2Cl)s1` yielded a TD50 at 1 h of 80 mg/kg. Further, the ED50 with Mus musculus [1] stood at 50 mg/kg; with Mus musculus [4], 60 mg/kg.

Consider `CN(C)N(C)c1nnc(-c2ccccc2-c2ccccc2)s1.Cl`, for which the values for the ED50 in the data set on Mus musculus [23] and in the data set with Mus musculus [4] were 63 mg/kg and 73 mg/kg, respectively. Also, the TD50 at 1 h in data set [24] was more than 800 mg/kg.

For `NC(=O)N1c2ccccc2C=Cc2ccccc21` [CARBAMAZEPINE], the ED50 in the data set with Rattus norvegicus [5] amounted to 5 mg/kg; with Mus musculus [6] it was 6 mg/kg; in the data set with Mus musculus [7] it was 11 mg/kg; in the data set with Rattus norvegicus [9], 4 mg/kg; in the data set on Mus musculus [10], 20 mg/kg; with Rattus norvegicus [19], 2 mg/kg. In addition, the ED50 in the data set on Rattus norvegicus [13] stood at 7 mg/kg; in the data set with Rattus norvegicus [14], 3 mg/kg. Moreover, the PI in [11] was determined as 2.51.

With `CN(N)c1nnc(-c2ccccc2-c2ccccc2)s1`, the ED50 in the data set with Rattus norvegicus [5] came out at 13 mg/kg; in the data set with Mus musculus [6], 17 mg/kg; in the data set on Mus musculus [7] it was 27 mg/kg; with Rattus norvegicus [9], 16 mg/kg; with Mus musculus [10], 18 mg/kg; in the data set on Rattus norvegicus [19] it was 6 mg/kg. Moreover, the ED50 in the data set with Rattus norvegicus [13] came to 11 mg/kg; with Rattus norvegicus [14], 13 mg/kg. For the same molecule, in [25], the TD50 at 1 h is more than 1000 mg/kg. Besides, the PI in data set [11] turned out to be 5.14. In addition, the values for the Concentration in the data set listed under Rattus norvegicus [26] and in the data set filed under Rattus norvegicus [27] were 11.1 µg/mL and 57 µg/mL, respectively. The TD50 in data set [28] was 93 mg/kg.
